Test results: ChEMBL document CHEMBL1629526, “4-[1-(Substituted aryl/alkyl carbonyl)-benzoimidazol-2-yl]-benzenesulfonic acids: synthesis, antimicrobial activity, QSAR studies, and antiviral evaluation” (Eur J Med Chem, 2010)
Values after ≈ are worked out from the molar mass of the structure shown.

Key:
Influenza A virus [1] = assay: Antiviral activity against Influenza A H1N1 virus subtype infected in MDCK cells assessed as inhibition of virus induced cytopathicity after 2 to 4 days by MTS assay; format: functional, organism-based
Human respirovirus 3 = assay: Antiviral activity against parainfluenza-3 virus infected in african green monkey Vero cells assessed as inhibition of virus induced cytopathicity after 2 to 4 days by MTS assay; format: functional, organism-based; details: Human respirovirus 3, Vero
MDCK = assay: Cytotoxicity against MDCK cells assessed as cell viability by MTS assay; format: cell-based, Canis lupus familiaris; details: dog, mdck
Summary of the method: (§1)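 Uninfected cultures were run in parallel with the antiviral assays. Viability was read by colorimetric formazan MTS assay.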

[2] = Cytotoxicity against cat CRFK cells assessed as cell viability by MTS assay; format: cell-based, Felis catus; details: crfk; summary of the method: as §1
HeLa = assay: Cytotoxicity against human HeLa cells assessed as cell viability by MTS assay; format: cell-based; details: hela; summary of the method: as §1
[3] = Cytotoxicity against african green monkey Vero cells assessed as altered cell morphology; format: cell-based; details: chlorocebus sabaeus
Summary of the method: (§2)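 Uninfected cell cultures run alongside the antiviral assays, exposed to serial compound dilutions and incubated at 37 °C for 2–4 days. Toxicity was scored microscopically and reported as the minimum cytotoxic concentration (MCC), the lowest concentration causing a detectable change in normal cell morphology.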

Candida albicans = assay: Antimicrobial activity against Candida albicans after 48 hrs by tube dilution method; format: functional
Aspergillus niger = assay: Antimicrobial activity against Aspergillus niger after 7 days by tube dilution method; format: functional; details: 168 h
Bacillus subtilis = assay: Antimicrobial activity against Bacillus subtilis after 24 hrs by tube dilution method; format: functional
Summary of the method: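 Serial dilutions in double-strength nutrient broth (I.P.) with ciprofloxacin as reference, tube dilution, incubated 37 °C for 24 h. MIC is the lowest concentration that inhibited growth.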

[4] = test system: Vesicular stomatitis virus; assay: Antiviral activity against Vesicular stomatitis virus infected in human HeLa cells assessed as inhibition of virus induced cytopathicity after 2 to 4 days by MTS assay; format: functional, organism-based
Feline coronavirus = assay: Antiviral activity against Feline coronavirus infected in cat CRFK cells assessed as inhibition of virus induced cytopathicity after 2 to 4 days by MTS assay; format: functional, organism-based; details: Alphacoronavirus 1, CRFK
[5] = Cytotoxicity against MDCK cells assessed as altered cell morphology; format: cell-based, Canis lupus familiaris; details: dog; summary of the method: as §2
Felid alphaherpesvirus 1 = assay: Antiviral activity against Feline herpesvirus 1 infected in cat CRFK cells assessed as inhibition of virus induced cytopathicity after 2 to 4 days by MTS assay; format: functional, organism-based; details: Felid alphaherpesvirus 1, CRFK
[6] = test system: Respiratory syncytial virus; assay: Antiviral activity against Respiratory syncytial virus infected in human HeLa cells assessed as inhibition of virus induced cytopathicity by visual scoring of CPE; format: functional, organism-based
Influenza B virus [7] = assay: Antiviral activity against Influenza B virus infected in MDCK cells assessed as inhibition of virus induced cytopathicity by visual scoring of CPE; format: functional, organism-based
Influenza A virus [8] = assay: Antiviral activity against Influenza A H3N2 virus subtype infected in MDCK cells assessed as inhibition of virus induced cytopathicity by visual scoring of CPE; format: functional, organism-based
[9] = Cytotoxicity against human HeLa cells assessed as altered cell morphology; format: cell-based; summary of the method: as §2
Escherichia coli = assay: Antimicrobial activity against Escherichia coli after 24 hrs by tube dilution method; format: functional
Punta Toro virus = assay: Antiviral activity against Punta Toro virus infected in african green monkey Vero cells assessed as inhibition of virus induced cytopathicity after 2 to 4 days by MTS assay; format: functional, organism-based
Coxsackievirus B4 [10] = assay: Antiviral activity against coxsackievirus B4 infected in human HeLa cells assessed as inhibition of virus induced cytopathicity by visual scoring of CPE; format: functional, organism-based; details: Enterovirus B
Sindbis virus = assay: Antiviral activity against Sindbis virus infected in african green monkey Vero cells assessed as inhibition of virus induced cytopathicity after 2 to 4 days by MTS assay; format: functional, organism-based
Coxsackievirus B4 [11] = assay: Antiviral activity against Coxsackie virus B4 infected in african green monkey Vero cells assessed as inhibition of virus induced cytopathicity after 2 to 4 days by MTS assay; format: functional, organism-based; details: Enterovirus B
Coxsackievirus B4 [12] = assay: Antiviral activity against coxsackievirus B4 infected in human HeLa cells assessed as inhibition of virus induced cytopathicity after 2 to 4 days by MTS assay; format: functional, organism-based; details: Enterovirus B
Staphylococcus aureus = assay: Antimicrobial activity against Staphylococcus aureus after 24 hrs by tube dilution method; format: functional
[13] = Cytotoxicity against human HEL cells assessed as altered cell morphology; format: cell-based; summary of the method: as §2
Influenza A virus [14] = assay: Antiviral activity against Influenza A H1N1 virus subtype infected in MDCK cells assessed as inhibition of virus induced cytopathicity by visual scoring of CPE; format: functional, organism-based
Vaccinia virus = assay: Antiviral activity against Vaccinia virus infected in HEL cells assessed as inhibition of virus induced cytopathicity after 2 to 4 days by MTS assay; format: functional, organism-based; details: Orthopoxvirus vaccinia
Influenza B virus [15] = assay: Antiviral activity against Influenza B virus infected in MDCK cells assessed as inhibition of virus induced cytopathicity after 2 to 4 days by MTS assay; format: functional, organism-based
Human alphaherpesvirus 1 [16] = assay: Antiviral activity against thymidine kinase deficient acyclovir-resistant Herpes simplex virus 1 KOS infected in HEL cells assessed as inhibition of virus induced cytopathicity after 2 to 4 days by MTS assay; format: functional, organism-based; details: Human alphaherpesvirus 1, KOS
[17] = test system: Vesicular stomatitis virus; assay: Antiviral activity against Vesicular stomatitis virus infected in human HeLa cells assessed as inhibition of virus induced cytopathicity by visual scoring of CPE; format: functional, organism-based
[18] = test system: Mammalian orthoreovirus 1; assay: Antiviral activity against Reovirus 1 virus infected in african green monkey Vero cells assessed as inhibition of virus induced cytopathicity after 2 to 4 days by MTS assay; format: functional, organism-based; details: Mammalian orthoreovirus 1, Vero
[19] = test system: Respiratory syncytial virus; assay: Antiviral activity against Respiratory syncytial virus infected in human HeLa cells assessed as inhibition of virus induced cytopathicity after 2 to 4 days by MTS assay; format: functional, organism-based
Human alphaherpesvirus 1 [20] = assay: Antiviral activity against Herpes simplex virus 1 KOS infected in HEL cells assessed as inhibition of virus induced cytopathicity after 2 to 4 days by MTS assay; format: functional, organism-based; details: Human alphaherpesvirus 1, KOS
[21] = test system: Vesicular stomatitis virus; assay: Antiviral activity against Vesicular stomatitis virus infected in HEL cells assessed as inhibition of virus induced cytopathicity after 2 to 4 days by MTS assay; format: functional, organism-based
Influenza A virus [22] = assay: Antiviral activity against Influenza A H3N2 virus subtype infected in MDCK cells assessed as inhibition of virus induced cytopathicity after 2 to 4 days by MTS assay; format: functional, organism-based
Human alphaherpesvirus 2 = assay: Antiviral activity against Herpes simplex virus 2 G infected in HEL cells assessed as inhibition of virus induced cytopathicity after 2 to 4 days by MTS assay; format: functional, organism-based; details: Human alphaherpesvirus 2, strain G

Structure (SMILES) | EC50 (Influenza A virus [1]) [µg/mL] | EC50 (Human respirovirus 3) [µg/mL] | CC50 (MDCK) [µg/mL] | CC50 [2] [µg/mL] | CC50 (HeLa) [µg/mL] | MCC [3] [µg/mL] | MFC (Candida albicans) [µg/mL] | MFC (Aspergillus niger) [µg/mL] | MBC (Bacillus subtilis) [µg/mL] | EC50 [4] [µg/mL] | EC50 (Feline coronavirus) [µg/mL] | MCC [5] [µg/mL] | EC50 (Felid alphaherpesvirus 1) [µg/mL] | EC50 [6] [µg/mL] | EC50 (Influenza B virus [7]) [µg/mL] | EC50 (Influenza A virus [8]) [µg/mL] | MCC [9] [µg/mL] | MBC (Escherichia coli) [µg/mL] | EC50 (Punta Toro virus) [µg/mL] | EC50 (Coxsackievirus B4 [10]) [µg/mL] | other results
O=C(c1ccc(O)cc1O)n1c(-c2ccc(S(=O)(=O)O)cc2)nc2ccccc21 | > 4 | > 100 | 54 (≈ 132 µM) | > 100 | > 100 | > 100 | 12.5 (≈ 30.5 µM) | > 50 | 25 (≈ 60.9 µM) | > 100 | > 100 | 20 | > 100 | > 100 | > 4 | > 4 | > 100 | 1.56 (≈ 3.8 µM) | > 100 | > 100 | EC50 (Sindbis virus): > 100 µg/mL; EC50 (Coxsackievirus B4 [11]): > 100 µg/mL; EC50 (Coxsackievirus B4 [12]): > 100 µg/mL; MBC (Staphylococcus aureus): 12.5 µg/mL (≈ 30.5 µM); MCC [13]: 100 µg/mL; EC50 (Influenza A virus [14]): > 4 µg/mL; EC50 (Vaccinia virus): > 20 µg/mL; EC50 (Influenza B virus [15]): > 4 µg/mL; EC50 (Human alphaherpesvirus 1 [16]): > 20 µg/mL; EC50 [17]: > 100 µg/mL; EC50 [18]: > 100 µg/mL; EC50 [19]: > 100 µg/mL; EC50 (Human alphaherpesvirus 1 [20]): > 20 µg/mL; EC50 [21]: > 20 µg/mL; EC50 (Influenza A virus [22]): > 4 µg/mL; EC50 (Human alphaherpesvirus 2): > 20 µg/mL
O=C(c1ccccc1O)n1c(-c2ccc(S(=O)(=O)O)cc2)nc2ccccc21 | > 20 | > 100 | > 100 | > 100 | > 100 | > 100 | 50 (≈ 127 µM) | > 50 | 25 (≈ 63.4 µM) | > 100 | > 100 | 100 | > 100 | > 100 | > 20 | > 20 | > 100 | 12.5 (≈ 31.7 µM) | > 100 | > 100 | EC50 (Sindbis virus): > 100 µg/mL; EC50 (Coxsackievirus B4 [11]): > 100 µg/mL; EC50 (Coxsackievirus B4 [12]): > 100 µg/mL; MBC (Staphylococcus aureus): 25 µg/mL (≈ 63.4 µM); MCC [13]: > 100 µg/mL; EC50 (Influenza A virus [14]): > 20 µg/mL; EC50 (Vaccinia virus): > 100 µg/mL; EC50 (Influenza B virus [15]): > 20 µg/mL; EC50 (Human alphaherpesvirus 1 [16]): > 100 µg/mL; EC50 [17]: > 100 µg/mL; EC50 [18]: > 100 µg/mL; EC50 [19]: > 100 µg/mL; EC50 (Human alphaherpesvirus 1 [20]): > 100 µg/mL; EC50 [21]: > 100 µg/mL; EC50 (Influenza A virus [22]): > 20 µg/mL; EC50 (Human alphaherpesvirus 2): > 100 µg/mL
